{"data": "Results from different studies", "ABL1 Q252H": "Tyrosine-protein kinase ABL1 (ABL1, Homo sapiens, UniProt P00519, Q252H)", "ABL1 E255K phosphorylated": "Tyrosine-protein kinase ABL1, phosphorylated (ABL1, Homo sapiens, UniProt P00519, E255K)", "ABL1 Q252H non-phosphorylated": "Tyrosine-protein kinase ABL1, non-phosphorylated (ABL1, Homo sapiens, UniProt P00519, Q252H)", "ABL1 T315I phosphorylated": "Tyrosine-protein kinase ABL1, phosphorylated (ABL1, Homo sapiens, UniProt P00519, T315I)", "ABL1 phosphorylated": "Tyrosine-protein kinase ABL1, phosphorylated (ABL1, Homo sapiens, UniProt P00519)", "ABL1 non-phosphorylated": "Tyrosine-protein kinase ABL1, non-phosphorylated (ABL1, Homo sapiens, UniProt P00519)", "ABL1 E255K": "Tyrosine-protein kinase ABL1 (ABL1, Homo sapiens, UniProt P00519, E255K)", "ABL1 F317L non-phosphorylated": "Tyrosine-protein kinase ABL1, non-phosphorylated (ABL1, Homo sapiens, UniProt P00519, F317L)", "ABL1 Y253F": "Tyrosine-protein kinase ABL1 (ABL1, Homo sapiens, UniProt P00519, Y253F)", "note": "Protocols differ between the studies behind these lines."}
{"Compound": "C[C@H]1CCN(c2nccc(-c3cnn4ncccc34)n2)C1", "target": "ABL1 Q252H", "observed": "binding", "tested at": "1 µM", "remaining binding [%]": 84}
{"Compound": "O=C(NCCCN1CCOCC1)c1ccc(Nc2nccc(-c3cc4ccccc4s3)n2)cc1", "target": "ABL1 E255K phosphorylated", "observed": "binding", "method": "competition with immobilised ligand", "tested at": "1 µM", "remaining binding [%]": 45}
{"Compound": "C[C@@H](c1ccc(-n2cnc3c(N)ncnc32)cc1)N1CCc2nn(C)c(Cc3ccccc3)c2C1=O", "target": "ABL1 Q252H non-phosphorylated", "observed": "binding", "method": "competition with immobilised ligand", "tested at": "0.1 µM", "remaining binding [%]": 26}
{"Compound": "N[C@H]1CCN(c2nccc(-c3cnn4ncccc34)n2)C1", "target": "Tyrosine-protein kinase ABL1 (ABL1, Homo sapiens, UniProt P00519, T315I)", "observed": "binding", "tested at": "1 µM", "remaining binding [%]": 88}
{"Compound": "O=C(Nc1c[nH]nc1C(=O)NC1CCNCC1)c1cc(F)cc(F)c1", "target": "ABL1 T315I phosphorylated", "observed": "binding", "method": "competition with immobilised ligand", "tested at": "1 µM", "remaining binding [%]": 98}
{"Compound": "Nc1ncc2c(n1)-c1c([nH]c3ccc(C#CC4CC4)cc13)CCCC2", "target": "ABL1 Q252H non-phosphorylated", "observed": "binding", "method": "competition with immobilised ligand", "tested at": "1 µM", "remaining binding [%]": 93}
{"Compound": "Cc1cnc(Nc2ccc(C(=O)N3CCC(N4CCCC4)CC3)cc2)nc1-c1cc2ccccc2s1", "target": "Tyrosine-protein kinase ABL1, phosphorylated (ABL1, Homo sapiens, UniProt P00519, M351T)", "observed": "binding", "method": "competition with immobilised ligand", "tested at": "1 µM", "remaining binding [%]": 1.4}
{"Compound": "CNC(=O)[C@@H]1CC[C@@H](n2c(-c3ccc4cnccc4c3)nc3ccc(C(=O)NCc4cccc(C(N)=O)c4)cc32)C1", "target": "ABL1 T315I phosphorylated", "observed": "binding", "method": "competition with immobilised ligand", "tested at": "1 µM", "remaining binding [%]": 100}
{"Compound": "CC(C)(C)c1ccc(-c2nc(CBr)nn2-c2cccc(O)c2)cc1", "target": "ABL1 E255K phosphorylated", "observed": "cell-free assay", "method": "competition with immobilised ligand", "tested at": "10 µM", "remaining binding [%]": 74}
{"Compound": "c1cncc(-c2cccc(Nc3nccc(NC4CCCCC4)n3)c2)c1", "target": "ABL1 phosphorylated", "observed": "binding", "method": "competition with immobilised ligand", "tested at": "10 µM", "remaining binding [%]": 32}
{"Compound": "COc1cnc(Nc2cccc(S(N)(=O)=O)c2)nc1N1CCN(c2ccccc2)C(=O)C1", "target": "ABL1 non-phosphorylated", "observed": "binding", "method": "competition with immobilised ligand", "tested at": "1 µM", "remaining binding [%]": 77}
{"Compound": "Cc1nc(Cc2cccc(C(F)(F)F)c2)sc1-c1ccc(C(N)=O)nc1", "target": "Tyrosine-protein kinase ABL1, phosphorylated (ABL1, Homo sapiens, UniProt P00519, Q252H)", "observed": "cell-free assay", "method": "competition with immobilised ligand", "tested at": "1 µM", "remaining binding [%]": 100}
{"Compound": "CN1CCN(c2ccc(Nc3nccc(-c4ccccc4)n3)cc2C(F)(F)F)CC1", "target": "ABL1 E255K", "observed": "binding", "tested at": "10 µM", "remaining binding [%]": 22}
{"Compound": "N#Cc1ccccc1CSc1nnc2c(n1)[nH]c1ccccc12", "target": "ABL1 T315I phosphorylated", "observed": "binding", "method": "competition with immobilised ligand", "tested at": "10 µM", "remaining binding [%]": 92}
{"Compound": "O=C(NCCCN1CCOCC1)c1ccc(Nc2ncc(Cl)c(-c3ccc(Cl)s3)n2)cc1", "target": "ABL1 Q252H non-phosphorylated", "observed": "binding", "method": "competition with immobilised ligand", "tested at": "1 µM", "remaining binding [%]": 11}
{"Compound": "CN(C)c1nccc(-c2cnn3ncccc23)n1", "target": "Tyrosine-protein kinase ABL1 (ABL1, Homo sapiens, UniProt P00519, H396P)", "observed": "binding", "tested at": "1 µM", "remaining binding [%]": 89}
{"Compound": "COc1ncc2cc3ccccc3nc2c1C#N", "target": "ABL1 phosphorylated", "observed": "cell-free assay", "method": "competition with immobilised ligand", "tested at": "5 µM", "remaining binding [%]": 93}
{"Compound": "Cc1cc(NC(=O)c2cccc(S(F)(F)(F)(F)F)c2)cc(-n2ccn3nc(-c4cccnc4)cc23)c1", "target": "Tyrosine-protein kinase ABL1, non-phosphorylated (ABL1, Homo sapiens, UniProt P00519, F317I)", "observed": "binding", "method": "competition with immobilised ligand", "tested at": "1 µM", "remaining binding [%]": 100}
{"Compound": "CCN1CCN(Cc2ccc(C(=O)Nc3ccc(C)c(Oc4ccc5c(c4)CC(=O)N5)c3)cc2C(F)(F)F)CC1", "target": "ABL1 Q252H non-phosphorylated", "observed": "binding", "method": "competition with immobilised ligand", "tested at": "1 µM", "remaining binding [%]": 3}
{"Compound": "COc1cnc(Nc2cccc(S(N)(=O)=O)c2)nc1N1CCN(c2ccccc2)CC1", "target": "ABL1 E255K phosphorylated", "observed": "binding", "method": "competition with immobilised ligand", "tested at": "1 µM", "remaining binding [%]": 84}
{"Compound": "N#Cc1ccc(Nc2ccc3[nH]c(=O)[nH]c3c2)c(Cl)c1", "target": "ABL1 F317L non-phosphorylated", "observed": "cell-free assay", "method": "competition with immobilised ligand", "tested at": "1 µM", "remaining binding [%]": 100}
{"Compound": "O=C(c1ccc(Nc2ncc(Cl)c(-c3ccc(Cl)s3)n2)cc1)N1CCC(N2CCCC2)CC1", "target": "ABL1 E255K phosphorylated", "observed": "binding", "method": "competition with immobilised ligand", "tested at": "1 µM", "remaining binding [%]": 4.3}
{"Compound": "O=C(NCC1CCOCC1)c1n[nH]cc1NC(=O)c1c(F)cccc1F", "target": "Tyrosine-protein kinase ABL1, non-phosphorylated (ABL1, Homo sapiens, UniProt P00519, H396P)", "observed": "binding", "method": "competition with immobilised ligand", "tested at": "1 µM", "remaining binding [%]": 76}
{"Compound": "CC1CCCN1c1nccc(-c2cnn3ncccc23)n1 (stereo not shown)", "target": "ABL1 non-phosphorylated", "observed": "binding", "method": "competition with immobilised ligand", "tested at": "1 µM", "remaining binding [%]": 97}
{"Compound": "CN1CCN(c2ccc(Nc3nccc(-c4cccc([N+](=O)[O-])c4)n3)cc2C(F)(F)F)CC1", "target": "ABL1 E255K", "observed": "binding", "tested at": "10 µM", "remaining binding [%]": 5.8}
{"Compound": "CN(C)c1nccc(-c2cnc3ncccn23)n1", "target": "ABL1 E255K", "observed": "binding", "tested at": "1 µM", "remaining binding [%]": 42}
{"Compound": "CN(C)c1ncnc(-c2ccc3nc(Nc4cc(CN5CCN(C(=O)CC(F)(F)F)CC5)ccn4)[nH]c3c2)c1Cl", "target": "ABL1 E255K phosphorylated", "observed": "binding", "method": "competition with immobilised ligand", "tested at": "1 µM", "remaining binding [%]": 49}
{"Compound": "Cc1cnn2ncc(-c3ccnc(N(C)C)n3)c2c1", "target": "ABL1 Y253F", "observed": "binding", "tested at": "1 µM", "remaining binding [%]": 85}
{"Compound": "O=C(NS(=O)(=O)c1ccc(NCC2CCOCC2)c([N+](=O)[O-])c1)c1ccc(N2CCN(Cc3ccc(C(F)(F)F)cc3-c3ccc(Cl)cc3)CC2)cc1Oc1cnc2[nH]ccc2c1", "target": "Tyrosine-protein kinase ABL1, phosphorylated (ABL1, Homo sapiens, UniProt P00519, H396P)", "observed": "cell-free assay", "method": "competition with immobilised ligand", "tested at": "1 µM", "remaining binding [%]": 92}
{"Compound": "O=C(c1ccc(Nc2ncc(Cl)c(-c3cc4ccccc4s3)n2)cc1)N1CCC(N2CCCC2)CC1", "target": "Tyrosine-protein kinase ABL1, phosphorylated (ABL1, Homo sapiens, UniProt P00519, Y253F)", "observed": "binding", "method": "competition with immobilised ligand", "tested at": "1 µM", "remaining binding [%]": 8}
{"Compound": "CN(c1nccc(-c2cnn3ncccc23)n1)C1CC1", "target": "ABL1 Q252H", "observed": "binding", "tested at": "1 µM", "remaining binding [%]": 100}
{"Compound": "O=C(NCc1ncc(C(F)(F)F)cc1Cl)c1ccc2c(c1)C1(CCS(=O)(=O)CC1)[C@H](C1CC1)N2S(=O)(=O)c1ccc(F)cc1", "target": "ABL1 phosphorylated", "observed": "cell-free assay", "method": "competition with immobilised ligand", "tested at": "1 µM", "remaining binding [%]": 71}
{"Compound": "O=C(c1ccc(Nc2nccc(-c3cc4ccccc4s3)n2)cc1)N1CCC(N2CCCC2)CC1", "target": "ABL1 F317L non-phosphorylated", "observed": "binding", "method": "competition with immobilised ligand", "tested at": "1 µM", "remaining binding [%]": 78}
{"Compound": "CC(=O)N1CCC(c2ccc(C(=O)NC(=N)N)cc2C(F)(F)F)CC1", "target": "ABL1 T315I phosphorylated", "observed": "cell-free assay", "method": "competition with immobilised ligand", "tested at": "1 µM", "remaining binding [%]": 95}
{"Compound": "c1cnn2ncc(-c3ccnc(N4CCC45COC5)n3)c2c1", "target": "ABL1 Y253F", "observed": "binding", "tested at": "1 µM", "remaining binding [%]": 59}
{"Compound": "O=c1nc(-c2ccccn2)sc2ccccc12", "target": "ABL1 non-phosphorylated", "observed": "binding", "method": "competition with immobilised ligand", "tested at": "1 µM", "remaining binding [%]": 93}
{"Compound": "C=CC(=O)N1CCC(C(=O)NCC(=O)N2CCN(c3nc(-c4cnc(N)nc4C(F)F)nc(N4CCOCC4)n3)CC2)CC1", "target": "ABL1 phosphorylated", "observed": "binding", "method": "competition with immobilised ligand", "tested at": "1 µM", "remaining binding [%]": 93}
